Measured values from ChEMBL document CHEMBL1140286, “Synthesis, in vitro characterization, and radiolabeling of N,N-dimethyl-2-(2'-amino-4'-substituted-phenylthio)benzylamines: potential candidates as selective serotonin transporter radioligands” (J Med Chem, 2005).

How the values were obtained:
Type in all cases: cell-based
[1] = target: Sodium-dependent serotonin transporter (Homo sapiens, UniProt P31645); assay: In vitro inhibition of [3H]citalopram binding to human serotonin transporter expressed in human HEK293 cells
Sodium-dependent serotonin transporter, sequence (P31645 whole entry): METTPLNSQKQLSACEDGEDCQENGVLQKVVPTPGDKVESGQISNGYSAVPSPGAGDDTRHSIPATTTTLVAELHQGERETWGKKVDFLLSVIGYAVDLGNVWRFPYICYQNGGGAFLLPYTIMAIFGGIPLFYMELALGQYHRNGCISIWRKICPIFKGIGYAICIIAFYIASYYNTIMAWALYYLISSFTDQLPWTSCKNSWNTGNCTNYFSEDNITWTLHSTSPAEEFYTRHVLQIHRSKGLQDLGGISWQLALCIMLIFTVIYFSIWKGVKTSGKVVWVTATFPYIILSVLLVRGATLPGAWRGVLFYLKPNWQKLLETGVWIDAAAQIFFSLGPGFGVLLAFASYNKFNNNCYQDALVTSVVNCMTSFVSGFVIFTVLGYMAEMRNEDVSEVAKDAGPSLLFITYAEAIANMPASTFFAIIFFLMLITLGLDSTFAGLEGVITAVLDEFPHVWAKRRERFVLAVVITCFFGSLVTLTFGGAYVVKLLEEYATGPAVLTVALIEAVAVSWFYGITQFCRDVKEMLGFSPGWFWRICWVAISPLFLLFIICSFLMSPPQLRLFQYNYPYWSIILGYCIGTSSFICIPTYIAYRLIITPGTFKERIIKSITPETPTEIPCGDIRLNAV
Summary of the method: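 Membranes from HEK-293 cells stably expressing hSERT, grown in DMEM with 10% FBS and Geneticin. 30-70 µg membrane protein incubated 2 h at room temperature with [3H]citalopram in 53 mM Tris, 126 mM NaCl, 5.3 mM KCl, pH 7.9. Competitor at 12 concentrations, 10^-13 to 10^-5 M, in triplicate. Filtration through PEI-soaked GF/B filters; Ki from competition curves, at least two separate assays.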

[2] = target: Sodium-dependent noradrenaline transporter (Homo sapiens, UniProt P23975); assay: In vitro inhibition of [3H]nisoxetine binding to norepinephrine transporter expressed in human kidney cells
Sodium-dependent noradrenaline transporter, sequence (P23975 whole entry): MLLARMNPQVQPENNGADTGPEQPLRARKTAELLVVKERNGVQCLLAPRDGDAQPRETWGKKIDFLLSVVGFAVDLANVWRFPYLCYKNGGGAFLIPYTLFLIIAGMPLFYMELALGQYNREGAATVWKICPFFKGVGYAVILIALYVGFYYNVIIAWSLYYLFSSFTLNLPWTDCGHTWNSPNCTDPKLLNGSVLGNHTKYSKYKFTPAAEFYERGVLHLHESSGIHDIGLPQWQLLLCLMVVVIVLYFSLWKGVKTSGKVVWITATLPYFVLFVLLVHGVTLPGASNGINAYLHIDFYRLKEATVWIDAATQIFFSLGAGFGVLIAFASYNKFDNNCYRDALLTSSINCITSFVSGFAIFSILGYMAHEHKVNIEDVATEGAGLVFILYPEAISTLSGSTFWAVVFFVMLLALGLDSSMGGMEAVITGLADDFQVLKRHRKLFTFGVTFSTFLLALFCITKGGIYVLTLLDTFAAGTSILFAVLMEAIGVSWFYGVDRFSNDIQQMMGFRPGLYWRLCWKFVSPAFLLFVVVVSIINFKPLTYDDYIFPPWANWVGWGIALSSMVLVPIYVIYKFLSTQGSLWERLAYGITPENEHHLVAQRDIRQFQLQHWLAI
Summary of the method: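 HEK-293 membranes stably expressing hNET (30-70 µg protein) incubated 4 h at 4 °C with [3H]nisoxetine in 53 mM Tris, 320 mM NaCl, 5.3 mM KCl, pH 7.4. Competitor dissolved in 1:1 ethanol/5 mM HCl, 12 concentrations from 10^-13 to 10^-5 M, triplicate. Cold-buffer termination, vacuum filtration on GF/B; Ki calculated from competition curves.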

[3] = target: Sodium-dependent dopamine transporter (Homo sapiens, UniProt Q01959); assay: In vitro inhibition of [3H]WIN-35428 binding to human dopamine transporter expressed in canine kidney cells
Sodium-dependent dopamine transporter, sequence (Q01959 whole entry): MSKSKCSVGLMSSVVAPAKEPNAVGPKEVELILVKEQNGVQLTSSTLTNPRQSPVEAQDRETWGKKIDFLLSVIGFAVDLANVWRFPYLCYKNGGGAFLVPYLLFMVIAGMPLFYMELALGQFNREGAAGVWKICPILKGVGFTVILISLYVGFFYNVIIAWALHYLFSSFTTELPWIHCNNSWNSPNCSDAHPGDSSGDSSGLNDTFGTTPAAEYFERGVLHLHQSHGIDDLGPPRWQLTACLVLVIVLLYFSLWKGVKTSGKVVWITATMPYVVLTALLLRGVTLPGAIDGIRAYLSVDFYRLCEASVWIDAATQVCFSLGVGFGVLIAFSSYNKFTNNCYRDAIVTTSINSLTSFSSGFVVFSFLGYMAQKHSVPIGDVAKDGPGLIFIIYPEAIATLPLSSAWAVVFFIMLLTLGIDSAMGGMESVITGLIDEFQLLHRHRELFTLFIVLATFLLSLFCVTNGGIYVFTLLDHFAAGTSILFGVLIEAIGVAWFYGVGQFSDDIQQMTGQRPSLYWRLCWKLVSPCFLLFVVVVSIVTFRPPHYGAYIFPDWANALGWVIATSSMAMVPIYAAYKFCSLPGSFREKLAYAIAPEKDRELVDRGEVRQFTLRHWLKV
Summary of the method: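 Membranes from MDCK cells stably expressing hDAT, grown to confluency in DMEM with 10% FBS and Geneticin, harvested in PBS/0.53 mM EDTA, homogenized, pelleted at 43 000g. Membranes (30-70 µg protein) incubated 1 h at room temperature in 42 mM sodium phosphate, 320 mM sucrose, pH 7.4, with 2.0 nM [3H]WIN 35,428; competitor 10^-13 to 10^-5 M, 12 concentrations, triplicate; GF/B filtration; Ki.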

| Structure (SMILES) | Ki [1] [nM] | Ki [2] [nM] | Ki [3] [nM] |
| --- | --- | --- | --- |
| CCc1ccc(Sc2ccccc2CN(C)C)c(N)c1 | 0.49 | 370 | > 2000 |
| CN(C)Cc1ccccc1Sc1ccc(CCCF)cc1N | 8.55 | 219 | > 5000 |
| CN(C)Cc1ccccc1Sc1ccccc1N | 1.59 | 4.95 | 279 |
| CN(C)Cc1ccccc1Sc1ccc(CO)cc1N | 0.57 | 303 | > 1000 |
| CN(C)Cc1ccccc1Sc1ccc(CCO)cc1N | 50.6 | 194 | > 1000 |
| Cc1ccc(Sc2ccccc2CN(C)C)c(N)c1 | 0.25 | 61 | 532 |
| CN(C)Cc1ccccc1Sc1ccc(CCF)cc1N | 8.5 | > 5000 | > 5000 |
| CNCc1ccccc1Sc1ccc(CO)cc1N | 15.1 | 484 | > 1000 |
| CNC(=O)c1ccccc1Sc1ccc(C)cc1[N+](=O)[O-] | 1.94 | 191 | 698 |

Further lines, results first:

| Ki [1] [nM] | Ki [2] [nM] | Ki [3] [nM] | Structure (SMILES) |
| --- | --- | --- | --- |
| 0.013 |  |  | CN(C)Cc1ccccc1Sc1ccc(I)cc1N |
| 83.4 | 37.5 | 969 | CNC(=O)c1ccccc1Sc1ccccc1[N+](=O)[O-] |
| 92.3 | 108 | > 5000 | CN(C)Cc1ccccc1Sc1ccc(CCCO)cc1N |
| 2.04 | 445 | > 1000 | CCc1ccc(Sc2ccccc2CNC)c(N)c1 |
| 1.12 | 269 | 962 | C=Cc1ccc(Sc2ccccc2CN(C)C)c(N)c1 |
